Measured values from ChEMBL document CHEMBL4725347, “Discovery of a Monoiodo Aza-BODIPY Near-Infrared Photosensitizer: in vitro and in vivo Evaluation for Photodynamic Therapy” (J Med Chem, 2020).
The source made the active and inactive calls. The rule behind the calls is not given here.

Key:
[1] = Drug uptake in human HeLa cells xenografted Balb/c nu/nu mouse tumor at 2 mg/kg, iv measured after 3 hrs by fluorescence imaging analysis; assay type: ADME, organism-based, Neoplasm; settings: in vivo
Procedure, shortened: (§1)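 Female Balb/c nu/nu mice bore subcutaneous HeLa tumors (5×10^6 cells, right back) and received 2 mg/kg via tail vein. Living mice were imaged under isoflurane at time points (ex 680/em 720 nm, 1 s exposure). At set times mice were euthanized and heart, liver, spleen, lungs, kidneys and tumor imaged ex vivo; ROI quantified, mean ± SD, n = 3.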

[2] = Photostability of the compound in acetonitrile assessed as compound degradation irradiated with 90 mW/cm2 light; assay type: physicochemical
[3] = test system: HeLa; assay: Induction of apoptosis in human HeLa cells assessed as early apoptotic cells at 200 nM preincubated for 3 hrs followed by 54 J/cm2 light irradiation and measured after 24 hrs by Annexin-V-FITC/propidium iodide staining based flow cytometry (reference value: 0.54%); assay type: functional
Procedure, shortened: (§2)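 HeLa cells in six-well plates were exposed to compound for 3 h, irradiated (λ > 590 nm), and incubated 24 h at 37 °C. Cells were then harvested, washed with PBS, and stained with annexin V-FITC/PI for 20 min at room temperature before immediate flow cytometry. Untreated, unirradiated cells served as control.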

[4] = Stability of the compound in acetonitrile assessed as compound degradation under dark condition; assay type: physicochemical
[5] = test system: HeLa; assay: Induction of reactive oxygen species generation in human HeLa cells at 0.004 to 2.5 uM incubated for 3 hrs prior to H2DCFDA addition for 20 mins followed by 54 J/cm2 light irradiation by microplate reader analysis; assay type: functional, cell-based; settings: dose microM 0.004-2.5, time 3.0 hrs
Procedure, shortened: (§3)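 HeLa cells were exposed to 0.004, 0.02, 0.10, 0.5 or 2.5 μM for 3 h, washed, and loaded with H2DCFDA 10 μM in PBS for 20 min at 37 °C. After washing, cells in PBS were irradiated with 54 J/cm² (λ > 590 nm) or kept dark. Fluorescence was read by confocal microscopy and by plate reader (ex 485/em 538 nm).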

[6] = test system: MCF7; assay: Phototoxicity against human MCF7 cells assessed as reduction in cell viability preincubated for 3 hrs followed by 54 J/cm2 light irradiation and measured after 24 hrs by MTT assay; assay type: functional, cell-based; settings: MCF7, light or radiation study
Procedure, shortened: (§4)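 PS formulated in PBS containing Cremophor EL/1,2-propanediol (10:3, v:v) after THF removal, filtered, with concentration confirmed by UV-Vis. Cells were grown in DMEM with 10% FBS and seeded at 3×10^3 per well overnight. They were incubated with PS for 3 h, irradiated at λ > 590 nm, kept 24 h at 37 °C, then given MTT (0.5 mg/mL, 4 h) with DMSO solubilization and A490 read-out.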

[7] = test system: HeLa; assay: Induction of apoptosis in human HeLa cells assessed as viable cells at 40 nM preincubated for 3 hrs followed by 54 J/cm2 light irradiation and measured after 24 hrs by Annexin-V-FITC/propidium iodide staining based flow cytometry (reference value: 90.74%); assay type: functional; settings: light or radiation study, read-out: Activity; procedure, shortened: as §2
[8] = Emission property of the compound in chloroform assessed as maximum emission wavelength by fluorescence spectrophotometric method; assay type: physicochemical
Procedure, shortened: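 Fluorescence spectrum recorded in chloroform by fluorescence spectrophotometer at room temperature.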

[9] = Drug uptake in human HeLa cells xenografted Balb/c nu/nu mouse liver at 2 mg/kg, iv measured within 1 hr by fluorescence imaging analysis; assay type: ADME, organism-based; settings: in vivo; procedure, shortened: as §1
[10] = Stability of the compound in PBS containing 1% Cremophor EL/1,2-propanediol (10:3, v:v) system assessed as compound degradation under dark condition; assay type: physicochemical; settings: buffer
[11] = Dark toxicity in human MCF7 cells assessed as reduction in cell viability after 3 hrs by MTT assay; assay type: cell-based
[12] = Toxicity in human HeLa cells xenografted Balb/c nu/nu mouse assessed as body weight loss at 2 mg/kg, iv pretreated for 15 mins followed by 54 J/cm2 light irradiation for 10 mins and measured for 24 days; assay type: organism-based; settings: in vivo, 0.25 h
Procedure, shortened: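 Female Balb/c nu/nu mice (18-22 g) carried subcutaneous HeLa cells (about 5×10^6, right back) and were treated on day 7 at a tumor volume of 80-100 mm³. Five mice per group received a tail-vein dose; saline controls were also irradiated. Fifteen minutes later the tumor was irradiated once with a 75 W halogen lamp (590 nm cut-on, 90 mW/cm², 10 min), without anaesthesia. Body weight was recorded every other day.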

[13] = test system: SW480; assay: Phototoxicity against human SW480 cells assessed as reduction in cell viability preincubated for 3 hrs followed by 54 J/cm2 light irradiation and measured after 24 hrs by MTT assay; assay type: functional, cell-based; settings: SW480, light or radiation study; procedure, shortened: as §4
[14] = Drug uptake in lysosomes of human HeLa cells at 5 uM incubated for 2 hrs under dark condition by Lyso tracker green dye based laser confocal microscopic analysis; assay type: ADME, subcellular, Lysosome
Procedure, shortened: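 HeLa cells adhered overnight on glass-bottom dishes and were loaded with 5 μM compound in the dark for 2 h. After PBS washes, cells were stained with Mito-Tracker Green FM 250 nM for 30 min, Lyso-Tracker Green 160 nM for 30 min, or ER-Tracker Green 2 μM for 45 min. Confocal imaging: trackers excited at 488 nm, collected 500–560 nm; compound excited at 633 nm, collected 650–740 nm.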

[15] = test system: HeLa; assay: Induction of apoptosis in human HeLa cells assessed as late apoptotic cells at 200 nM preincubated for 3 hrs followed by 27 J/cm2 light irradiation and measured after 24 hrs by Annexin-V-FITC/propidium iodide staining based flow cytometry (reference value: 5.92%); assay type: functional; procedure, shortened: as §2
[16] = Induction of singlet oxygen generation in isopropanol assessed as relative rate of DPBF degradation to MB at 1 uM irradiated with 90 mW/cm2 halogen light; assay type: functional
Procedure, shortened: (§5)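 Singlet oxygen generation measured with 1,3-diphenylisobenzofuran (DPBF) as scavenger. The decrease in DPBF absorbance at 411 nm was monitored over time during light irradiation, and the photodegradation rate was calculated.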

[17] = Absorption property of the compound in chloroform assessed as hypsochromic shift by measuring maximum absorption wavelength by UV-visible spectrophotometric method; assay type: physicochemical
Procedure, shortened: (§6)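 Electronic absorption spectra recorded by UV-visible spectrophotometry at room temperature. Solvents were chloroform, isopropanol, acetonitrile, DMF, and PBS buffer containing 1% Cremophor EL/1,2-propanediol (10:3, v:v). Chloroform data were referenced to the non-halogenated parent dye.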

[18] = test system: HeLa; assay: Induction of apoptosis in human HeLa cells assessed as late apoptotic cells at 40 nM preincubated for 3 hrs followed by 54 J/cm2 light irradiation and measured after 24 hrs by Annexin-V-FITC/propidium iodide staining based flow cytometry (reference value: 5.92%); assay type: functional; procedure, shortened: as §2
[19] = Photostability of the compound in PBS containing 1% Cremophor EL/1,2-propanediol (10:3, v:v) system assessed as compound degradation irradiated with 90 mW/cm2 light; assay type: physicochemical; settings: buffer
[20] = Induction of singlet oxygen generation in N,N-dimethylformamide assessed as relative rate of DPBF degradation to MB at 1 uM irradiated with 90 mW/cm2 halogen light; assay type: functional; procedure, shortened: as §5
[21] = test system: HeLa; assay: Induction of reactive oxygen species generation in human HeLa cells at 0.004 to 2.5 uM incubated for 3 hrs under dark condition by confocal scanning microscopic analysis; assay type: cell-based; settings: dose 0.004-2.5 µM; procedure, shortened: as §3
[22] = Absorption property of the compound in PBS containing 1% Cremophor EL/1,2-propanediol (10:3, v:v) system assessed as absorption coefficient by UV-visible spectrophotometric method; assay type: physicochemical; settings: buffer; procedure, shortened: as §6

Drug uptake [1]: Active
Stabilty [2]: Stable
Stabilty [4]: Unstable
Activity [8]: 721 nm
Drug uptake [9]: Active
Stabilty [10]: Unstable
Drug uptake [14]: Active
Activity [17]: 678 nm
Stabilty [19]: Stable
Activity [22]: 34000 M⁻¹ cm⁻¹
Structure (SMILES): COc1ccc(C2=[N+]3C(=Nc4c(-c5ccccc5)cc(-c5ccc(OC)cc5)n4[B-]3(F)F)C(c3ccccc3)=C2I)cc1
Activity [3]: 81.04%
Activity [5]: Active
IC50 [6]: 100 nM
viability at 0.04 µM [7]: 77.3%
IC50 at 3 h [11]: > 50000 nM
Activity [12]: Non-Toxic
IC50 [13]: 86 nM
Activity [15]: 14.98%
fold change (FC) [16]: 7.3
Activity [18]: 10.31%
fold change (FC) [20]: 1.3
Activity [21]: Non-Toxic
